Test results: ChEMBL document CHEMBL1152226 (Bioorg Med Chem, 2008)

How the values were obtained:
[1] = target: Inosine-5'-monophosphate dehydrogenase 1 (Homo sapiens, UniProt P20839); test: Inhibition of human IMPDH1
How it was run: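 Run in duplicate with IMPDH type 1 (100 nM; line 2) or type 2 (30 nM; line 3) in 50 mM Tris pH 8.0, 100 mM KCl, 1 mM DTT, with IMP and NAD substrates. Inhibitors were added from DMSO to 1% final. At 25 °C, NADH formation was followed at 340 nm. Ki(app) came from fitting steady-state velocities versus inhibitor concentration to the Morrison equation.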

[2] = target: Inosine-5'-monophosphate dehydrogenase 2 (Homo sapiens, UniProt P12268); test: Inhibition of human IMPDH2
[3] = system: K562; test: Antiproliferative activity against human K562 cells after 72 hrs by MTS assay; type: functional, cell-based
[4] = Selectivity ratio of IC50 for human K562 cells to Ki for human IMPDH2; type: ADME, cell-based

Inosine-5'-monophosphate dehydrogenase 1, sequence (P20839 whole entry): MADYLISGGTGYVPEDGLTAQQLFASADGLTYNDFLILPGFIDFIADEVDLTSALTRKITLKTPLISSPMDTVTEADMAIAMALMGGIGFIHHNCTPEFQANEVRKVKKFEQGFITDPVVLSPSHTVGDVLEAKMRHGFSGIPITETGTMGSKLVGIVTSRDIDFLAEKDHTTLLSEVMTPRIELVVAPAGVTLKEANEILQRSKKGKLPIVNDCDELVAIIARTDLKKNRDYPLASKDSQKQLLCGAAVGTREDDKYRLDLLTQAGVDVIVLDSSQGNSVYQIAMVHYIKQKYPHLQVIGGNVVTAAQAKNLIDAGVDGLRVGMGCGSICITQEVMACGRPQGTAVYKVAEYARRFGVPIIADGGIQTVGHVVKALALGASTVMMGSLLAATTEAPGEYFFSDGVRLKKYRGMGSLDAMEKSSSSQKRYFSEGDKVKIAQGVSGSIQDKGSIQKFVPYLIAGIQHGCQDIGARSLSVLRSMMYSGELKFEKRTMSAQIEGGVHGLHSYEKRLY

Compound	Ki [1] [µM]	Ki [2] [µM]	IC50 ([3]; Homo sapiens, K562, 72 h) [µM]	Ratio [4]	IC50 ([3]; k562) [µM]
COc1c(C/C=C(\C)CCC(=O)O)cc(-c2cnco2)c(OC)c1C	> 100	> 100			
COc1cc(OC)c(-c2cnco2)cc1C/C=C(/C)CCC(=O)O	97.3	30.1	71		
COc1ccc(C/C=C(\C)CCC(=O)O)cc1-c1cnco1	20.8	8.7	> 100		
COc1cc(OC)c(-c2cnco2)cc1C/C=C(\C)CCC(=O)O (stereo in doubt; 3)	16	4.3	56	10	
COc1cc(C/C=C(\C)CCC(=O)O)ccc1-c1cnco1	42.8	14.3	> 100		
COc1cc(OC)c(-c2cnco2)cc1C/C=C(\C)CCC(=O)O (stereo in doubt; 3-E)	10.3	2.3			88
